Experiments:
NCI-H226 = experiment: Antiproliferative activity against human NCI-H226 cells after 48 hrs; type: functional; conditions: NCI-H226, 48 h
In short: (§1)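 NCI 60-cell screen. Cells were grown in RPMI 1640 with 5% FBS and 2 mM L-glutamine, then plated at 5,000–40,000 cells/well according to doubling time and preincubated for 24 h at 37 °C in 5% CO2. Compounds were dissolved in DMSO at 400× the top final concentration and tested at five 10-fold dilutions from 10−4 to 10−8 M for 48 h. Growth was read spectrophotometrically; GI50 is 50% net protein reduction.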

MOLT-4 = experiment: Antiproliferative activity against human MOLT4 cells after 48 hrs; type: functional; conditions: MOLT-4, 48 h; in short: as §1
HCT-15 = experiment: Antiproliferative activity against human HCT15 cells after 48 hrs; type: functional; conditions: Homo sapiens, HCT-15, 48 h; in short: as §1
Malme-3M = experiment: Antiproliferative activity against human MALME3M cells after 48 hrs; type: functional; in short: as §1
COLO 205 = experiment: Antiproliferative activity against human COLO205 cells after 48 hrs; type: functional; conditions: COLO 205, 48 h; in short: as §1
A498 = experiment: Antiproliferative activity against human A498 cells after 48 hrs; type: functional; conditions: A498, 48 h; in short: as §1
[1] = Antiproliferative activity against human NCI-ADR-RES cells after 48 hrs; type: functional; in short: as §1
MCF7 = experiment: Drug level in human MCF7 cells at 10 uM per 10^6 cells after 0.5 hrs; type: ADME, cell-based; conditions: mcf7, 0.5 h
In short: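 MCF7 cells kept in RPMI 1640 with 10% fetal calf serum at 37 °C, 5% CO2, then treated with 10 μM analog. Intracellular analog measured over time by HPLC-MS in positive-ion MRM mode. Quantified against calibration curves made by spiking an artificial matrix with standards plus internal standard, using analyte/IS peak-area ratios and linear regression. Reported as pmol per 1×10^6 cells.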

UACC-62 = experiment: Antiproliferative activity against human UACC62 cells after 48 hrs; type: functional; conditions: UACC-62, 48 h
In short: (§2)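 NCI 60-cell-line screen. Lines grown in RPMI 1640 with 5% fetal bovine serum and 2 mM L-glutamine, plated at 5,000–40,000 cells/well according to doubling time, left 24 h at 37 °C in 5% CO2. Drug stocks in DMSO at 400-fold the top final concentration. Five 10-fold dilutions, 10−4 to 10−8 M, incubated 48 h. Growth read spectrophotometrically as net protein; GI50 taken as 50% reduction.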

HCT-116 = experiment: Antiproliferative activity against human HCT116 cells after 48 hrs; type: functional; conditions: HCT-116, 48 h; in short: as §1
786-0 = experiment: Antiproliferative activity against human 786-0 cells after 48 hrs; type: functional; conditions: 786-0, 48 h; in short: as §1
NCI-H322M = experiment: Antiproliferative activity against human NCI-H322M cells after 48 hrs; type: functional; in short: as §1
SK-MEL-2 = experiment: Antiproliferative activity against human SKMEL2 cells after 48 hrs; type: functional; conditions: SK-MEL-2, 48 h; in short: as §1
OVCAR-8 = experiment: Antiproliferative activity against human OVCAR8 cells after 48 hrs; type: functional; conditions: OVCAR-8, 48 h; in short: as §1
OVCAR-5 = experiment: Antiproliferative activity against human OVCAR5 cells after 48 hrs; type: functional; conditions: OVCAR-5, 48 h; in short: as §1
MDA-MB-231 = experiment: Antiproliferative activity against human MDA-MB-231 cells after 48 hrs; type: functional; conditions: MDA-MB-231, 48 h; in short: as §1
[2] = Antiproliferative activity against human HL60(TB) cells after 48 hrs; type: functional, HL-60(TB); conditions: HL-60, 48 h
In short: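 NCI 60-line panel screen: cells grown in RPMI 1640 with 5% fetal bovine serum and 2 mM L-glutamine, plated at 5,000–40,000 cells/well by doubling time, and preincubated 24 h at 37 °C in 5% CO2. Drugs were solubilised in DMSO at 400-fold the final maximum and tested at five 10-fold dilutions from 10−4 to 10−8 M for 48 h. Net protein was read spectrophotometrically, and the concentration giving 50% reduction was reported as log10 GI50.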

NCI-H23 = experiment: Antiproliferative activity against human NCI-H23 cells after 48 hrs; type: functional; conditions: NCI-H23, 48 h; in short: as §1
RXF 393 = experiment: Antiproliferative activity against human RXF393 cells after 48 hrs; type: functional; conditions: RXF 393, 48 h; in short: as §1
CAKI-1 = experiment: Antiproliferative activity against human CAKI1 cells after 48 hrs; type: functional; conditions: CAKI-1, 48 h; in short: as §1
TK-10 = experiment: Antiproliferative activity against human TK10 cells after 48 hrs; type: functional; conditions: TK-10, 48 h; in short: as §2
SF-295 = experiment: Antiproliferative activity against human SF295 cells after 48 hrs; type: functional; conditions: SF-295, 48 h; in short: as §1
BT-549 = experiment: Antiproliferative activity against human BT549 cells after 48 hrs; type: functional; conditions: BT-549, 48 h; in short: as §1
NCI-H460 = experiment: Antiproliferative activity against human NCI-H460 cells after 48 hrs; type: functional; conditions: NCI-H460, 48 h; in short: as §1
SN12C = experiment: Antiproliferative activity against human SN12C cells after 48 hrs; type: functional; in short: as §1
RPMI-8226 = experiment: Antiproliferative activity against human RPMI8226 cells after 48 hrs; type: functional; conditions: RPMI-8226, 48 h; in short: as §1
[3] = read-out: Log LC50 (the source's name) (converted)

## C[C@@H](NC(=O)CCCCCCCCCCCCCCC[n+]1ccccc1)[C@@H](O)c1ccccc1.[Br-]
NCI-H226
  GI50: 4.17 µM
NCI-H226; [3]
  CC50: > 100 µM
NCI-H226; read-out: Log TGI (converted)
  TGI: 22.9 µM
MOLT-4
  GI50: 2.51 µM
  LC50: 100 µM
MOLT-4; read-out: Log TGI (converted)
  TGI: 6.46 µM
HCT-15
  GI50: 17.8 µM
  LC50: 58.9 µM
HCT-15; read-out: Log TGI (converted)
  TGI: 32.4 µM
Malme-3M
  GI50: 1.66 µM
  LC50: 5.75 µM
Malme-3M; read-out: Log TGI (converted)
  TGI: 3.09 µM
COLO 205
  GI50: 1.38 µM
COLO 205; read-out: Log TGI (converted)
  TGI: 3.02 µM
A498
  GI50: 12.9 µM
A498; [3]
  CC50: 61.7 µM
A498; read-out: Log TGI (converted)
  TGI: 28.2 µM
[1]
  GI50: 19.5 µM
  LC50: 85.1 µM
[1]; read-out: Log TGI (converted)
  TGI: 40.7 µM
MCF7
  Drug uptake: 800 pmol
UACC-62
  GI50: 1.48 µM
  LC50: 5.75 µM
UACC-62; read-out: Log TGI (converted)
  TGI: 2.88 µM
HCT-116
  GI50: 3.39 µM
  LC50: 58.9 µM
HCT-116; read-out: Log TGI (converted)
  TGI: 13.2 µM
786-0
  GI50: 2.63 µM
786-0; [3]
  CC50: 34.7 µM
786-0; read-out: Log TGI (converted)
  TGI: 8.51 µM
NCI-H322M
  GI50: 11 µM
NCI-H322M; [3]
  CC50: 49 µM
NCI-H322M; read-out: Log TGI (converted)
  TGI: 22.9 µM
SK-MEL-2
  GI50: 2.19 µM
SK-MEL-2; read-out: Log TGI (converted)
  TGI: 4.37 µM
OVCAR-8
  GI50: 2.75 µM
OVCAR-8; [3]
  CC50: > 100 µM
OVCAR-8; read-out: Log TGI (converted)
  TGI: 13.5 µM
OVCAR-5
  GI50: 5.25 µM
OVCAR-5; [3]
  CC50: 50.1 µM
OVCAR-5; read-out: Log TGI (converted)
  TGI: 18.2 µM
MDA-MB-231
  GI50: 1.74 µM
  LC50 (50% lethal concentration): 7.59 µM
MDA-MB-231; read-out: Log TGI (converted)
  TGI: 3.63 µM
[2]
  GI50: 1.12 µM
  LC50: > 100 µM
[2]; read-out: Log TGI (converted)
  TGI: 3.72 µM
NCI-H23
  GI50: 2.95 µM
NCI-H23; [3]
  CC50: 56.2 µM
NCI-H23; read-out: Log TGI (converted)
  TGI: 11.7 µM
RXF 393
  GI50: 4.57 µM
RXF 393; [3]
  CC50: 97.7 µM
RXF 393; read-out: Log TGI (converted)
  TGI: 24 µM
CAKI-1
  GI50: 1.38 µM
CAKI-1; [3]
  CC50: 66.1 µM
CAKI-1; read-out: Log TGI (converted)
  TGI: 30.2 µM
TK-10
  GI50: 4.9 µM
TK-10; [3]
  CC50: 40.7 µM
TK-10; read-out: Log TGI (converted)
  TGI: 15.8 µM
SF-295
  GI50: 8.32 µM
  LC50: 63.1 µM
SF-295; read-out: Log TGI (converted)
  TGI: 24 µM
BT-549
  GI50: 0.0692 µM
  LC50: 3.39 µM
BT-549; read-out: Log TGI (converted)
  TGI: 1.07 µM
NCI-H460
  GI50: 2.95 µM
NCI-H460; [3]
  CC50: > 100 µM
NCI-H460; read-out: Log TGI (converted)
  TGI: 11.5 µM
SN12C
  GI50: 1.74 µM
  LC50 (50% net cell kill): 7.76 µM
SN12C; read-out: Log TGI (converted)
  TGI: 3.63 µM
RPMI-8226
  GI50: 0.288 µM
RPMI-8226; [3]
  CC50: 5.13 µM
RPMI-8226; read-out: Log TGI (converted)
  TGI: 1.91 µM

— ChEMBL document CHEMBL1143122, “Novel analogs of D-e-MAPP and B13. Part 1: synthesis and evaluation as potential anticancer agents” (Bioorg Med Chem, 2008)
